# Measured values reported in ChEMBL document CHEMBL4373711, “Development of 3,5-Dinitrophenyl-Containing 1,2,4-Triazoles and Their Trifluoromethyl Analogues as Highly Efficient Antitubercular Agents Inhibiting Decaprenylphosphoryl-β-d-ribofuranose 2'-Oxidase” (J Med Chem, 2019).
# How the values were obtained:
# Type in all cases: functional
# Mycobacterium kansasii [1] = assay: Antimycobacterial activity against Mycobacterium kansasii CNCTC My 235/80 after 14 days; conditions: CNCTC My 235/80, 336 h
# Method in brief: (§1)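 Microdilution in Šula's semisynthetic medium; compounds in DMSO at 32–0.03 µM. Inoculum from 1.0 McFarland suspension diluted 10-4. […] Isoniazid and rifampicin as reference drugs.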
# Mycobacterium avium [2] = assay: Antimycobacterial activity against Mycobacterium avium CNCTC My 330/88 after 14 days; conditions: CNCTC My 330/88, 336 h
# Method in brief: (§2)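 M. avium was tested by microdilution in Šula's semisynthetic medium, with compounds dissolved in DMSO and serially diluted from 1000 down to 1. Inoculum was a 1.0 McFarland suspension diluted 10-5. Plates were incubated at 37 °C and read at 14 and 21 days. […] Isoniazid and rifampicin served as standards.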
# [3] = system: Mycobacterium tuberculosis; assay: Antimycobacterial activity against Mycobacterium tuberculosis H37Rv CNCTC My 331/88 after 14 days; conditions: H37Rv CNCTC My 331/88, 336 h
# Method in brief: (§3)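 M. tuberculosis strains (H37Rv and clinical MDR/XDR isolates) tested by microdilution in Šula's semisynthetic medium. Compounds were dissolved in DMSO and tested at 32 to 0.03 µM in twofold steps. Inoculum was a 1.0 McFarland suspension diluted 10-3. Plates were incubated at 37 °C and read at 14 and 21 days.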
# Mycobacterium avium [4] = assay: Antimycobacterial activity against Mycobacterium avium CNCTC My 330/88 after 21 days; conditions: CNCTC My 330/88, 504 h; method in brief: as §2
# [5] = system: Mycobacterium tuberculosis; assay: Antimycobacterial activity against Mycobacterium tuberculosis H37Rv CNCTC My 331/88 after 21 days; conditions: H37Rv CNCTC My 331/88, 504 h; method in brief: as §3
# Mycobacterium kansasii [6] = assay: Antimycobacterial activity against Mycobacterium kansasii 6509/96 after 21 days; conditions: 6509/96, 504 h; method in brief: as §1
# Mycobacterium kansasii [7] = assay: Antimycobacterial activity against Mycobacterium kansasii CNCTC My 235/80 after 7 days; conditions: CNCTC My 235/80, 168 h; method in brief: as §1
# Mycobacterium kansasii [8] = assay: Antimycobacterial activity against Mycobacterium kansasii 6509/96 after 14 days; conditions: 6509/96, 336 h; method in brief: as §1
# Mycobacterium kansasii [9] = assay: Antimycobacterial activity against Mycobacterium kansasii 6509/96 after 7 days; conditions: 6509/96, 168 h; method in brief: as §1
# Mycobacterium kansasii [10] = assay: Antimycobacterial activity against Mycobacterium kansasii CNCTC My 235/80 after 21 days; conditions: CNCTC My 235/80, 504 h; method in brief: as §1
SMILES,MIC99 (Mycobacterium kansasii [1]),MIC99 (Mycobacterium avium [2]),MIC99 [3],MIC99 (Mycobacterium avium [4]),MIC99 [5],MIC99 (Mycobacterium kansasii [6]),MIC99 (Mycobacterium kansasii [7]),MIC99 (Mycobacterium kansasii [8]),MIC99 (Mycobacterium kansasii [9]),MIC99 (Mycobacterium kansasii [10])
O=[N+]([O-])c1cc(CSc2nnc(-c3ccccc3)n2Cc2ccc(Br)cc2)cc([N+](=O)[O-])c1,4 µM,250 µM,2 µM,250 µM,2 µM,4 µM,2 µM,4 µM,2 µM,4 µM
O=[N+]([O-])c1cc(CSc2nnc(CCCCCO)n2Cc2ccccc2)cc([N+](=O)[O-])c1,16 µM,> 1000 µM,16 µM,> 1000 µM,32 µM,32 µM,8 µM,32 µM,16 µM,32 µM
O=C(NNC(=S)NCc1ccccc1)c1cc([N+](=O)[O-])cc([N+](=O)[O-])c1,32 µM,62 µM,8 µM,62 µM,8 µM,16 µM,32 µM,16 µM,16 µM,32 µM
CCn1c(SCc2cc([N+](=O)[O-])cc([N+](=O)[O-])c2)nnc1-c1ccccc1,2 µM,250 µM,2 µM,250 µM,4 µM,4 µM,2 µM,4 µM,2 µM,4 µM
Cc1ccc(-c2nnc(SCc3cc([N+](=O)[O-])cc(C(F)(F)F)c3)n2Cc2ccccc2)cc1,> 32 µM,250 µM,> 32 µM,250 µM,> 32 µM,> 32 µM,> 32 µM,> 32 µM,> 32 µM,> 32 µM
O=[N+]([O-])c1ccc(-c2nnc(SCc3cc([N+](=O)[O-])cc([N+](=O)[O-])c3)n2Cc2ccccc2)cc1,4 µM,250 µM,4 µM,250 µM,4 µM,8 µM,2 µM,4 µM,2 µM,4 µM
Cn1c(SCc2cc([N+](=O)[O-])cc([N+](=O)[O-])c2)nnc1-c1ccccc1,8 µM,125 µM,4 µM,250 µM,4 µM,16 µM,4 µM,8 µM,4 µM,16 µM
O=[N+]([O-])c1cc(CSc2nnc(-c3ccccc3)n2-c2ccccc2)cc([N+](=O)[O-])c1,4 µM,> 1000 µM,4 µM,> 1000 µM,4 µM,8 µM,2 µM,4 µM,2 µM,8 µM
COc1ccc(CSc2nnc(-c3ccccc3)n2Cc2cc([N+](=O)[O-])cc([N+](=O)[O-])c2)cc1,> 32 µM,250 µM,16 µM,250 µM,16 µM,,> 32 µM,> 32 µM,> 32 µM,
O=[N+]([O-])c1cc(Cn2c(SCc3ccc(Cl)cc3)nnc2-c2ccccc2)cc([N+](=O)[O-])c1,8 µM,250 µM,8 µM,250 µM,16 µM,32 µM,4 µM,32 µM,16 µM,16 µM
